One block for each compound: values may come before it. Active and inactive are the calls of the source. The rule behind the calls is not given here.
Assays:
518A2 [1] = assay: Antiproliferative activity against human 518A2 cells after 72 hrs by MTT assay; type: functional, cell-based; settings: for IC50: 518A2, 72 h
Summary of the method: (§1)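 MTT read-out after 72 h of continuous exposure. Viability is expressed as percentage of viable cells relative to untreated controls. IC50 comes from dose-response curves. Values are means±SD of four independent experiments (two for some entries). DMSO was below 1%, with vehicle controls at equal DMSO. Precipitation was excluded spectrometrically and microscopically.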

HT-29 [2] = assay: Antiproliferative activity against human HT-29 cells after 72 hrs by MTT assay; type: functional, cell-based; settings: HT-29, 72 h; summary of the method: as §1
A2780 = assay: Antiproliferative activity against human A2780 cells after 72 hrs by SRB assay; type: functional, cell-based; settings: A2780, 72 h
Summary of the method: (§2)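 Ovarian A2780 and cisplatin-resistant A2780cis cells were exposed for 72 h and stained with SRB. IC50 comes from dose-response curves, as means±SD of three independent experiments. Final DMSO was below 1%, with matched vehicle controls.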

[3] = Antiproliferative activity against human A2780cis cells after 72 hrs by SRB assay; type: functional, cell-based; summary of the method: as §2
DLD-1 = assay: Antiproliferative activity against human DLD1 cells after 72 hrs by MTT assay; type: functional, cell-based; settings: DLD-1, 72 h; summary of the method: as §1
EA.hy 926 = assay: Antiproliferative activity against human EAhy926 cells after 72 hrs by MTT assay; type: functional, cell-based; settings: EA.hy 926, 72 h; summary of the method: as §1
PANC-1 = assay: Antiproliferative activity against human PANC1 cells after 72 hrs by MTT assay; type: functional, cell-based; settings: PANC-1, 72 h; summary of the method: as §1
HCT-116 = assay: Antiproliferative activity against human HCT116 cells after 72 hrs by MTT assay; type: functional, cell-based; settings: HCT-116, 72 h; summary of the method: as §1
[4] = Antiproliferative activity against human KB-V1/Vbl cells after 72 hrs by MTT assay; type: functional, cell-based; summary of the method: as §1
[5] = Antiproliferative activity against human MCF7/Topo cells after 72 hrs by MTT assay; type: functional, cell-based; summary of the method: as §1
HT-29 [6] = assay: Cell cycle arrest in human HT-29 cells assessed as accumulation of cells at sub G1 phase at 100 nM after 24 hrs by propidium iodide staining-based flow cytometric analysis (reference value: 1.2 +/- 0.3%); type: functional
HT-29 [7] = assay: Cell cycle arrest in human HT-29 cells assessed as accumulation of cells at sub G1 phase at 250 nM after 24 hrs by propidium iodide staining-based flow cytometric analysis (reference value: 1.2 +/- 0.3%); type: functional
HT-29 [8] = assay: Cell cycle arrest in human HT-29 cells assessed as accumulation of cells at sub G1 phase at 350 nM after 24 hrs by propidium iodide staining-based flow cytometric analysis (reference value: 1.2 +/- 0.3%); type: functional
HT-29 [9] = assay: Cell cycle arrest in human HT-29 cells assessed as accumulation of cells at G1 phase at 100 nM after 24 hrs by propidium iodide staining-based flow cytometric analysis (reference value: 75.1 +/- 1.1%); type: functional
HT-29 [10] = assay: Cell cycle arrest in human HT-29 cells assessed as accumulation of cells at G1 phase at 250 nM after 24 hrs by propidium iodide staining-based flow cytometric analysis (reference value: 75.1 +/- 1.1%); type: functional
HT-29 [11] = assay: Cell cycle arrest in human HT-29 cells assessed as accumulation of cells at G1 phase at 350 nM after 24 hrs by propidium iodide staining-based flow cytometric analysis (reference value: 75.1 +/- 1.1%); type: functional
HT-29 [12] = assay: Cell cycle arrest in human HT-29 cells assessed as accumulation of cells at S phase at 100 nM after 24 hrs by propidium iodide staining-based flow cytometric analysis (reference value: 12.3 +/- 0.4%); type: functional
HT-29 [13] = assay: Cell cycle arrest in human HT-29 cells assessed as accumulation of cells at S phase at 250 nM after 24 hrs by propidium iodide staining-based flow cytometric analysis (reference value: 12.3 +/- 0.4%); type: functional
HT-29 [14] = assay: Cell cycle arrest in human HT-29 cells assessed as accumulation of cells at S phase at 350 nM after 24 hrs by propidium iodide staining-based flow cytometric analysis (reference value: 12.3 +/- 0.4%); type: functional
HT-29 [15] = assay: Cell cycle arrest in human HT-29 cells assessed as accumulation of cells at G2/M phase at 100 nM after 24 hrs by propidium iodide staining-based flow cytometric analysis (reference value: 11.4 +/- 1.4%); type: functional
HT-29 [16] = assay: Cell cycle arrest in human HT-29 cells assessed as accumulation of cells at G2/M phase at 250 nM after 24 hrs by propidium iodide staining-based flow cytometric analysis (reference value: 11.4 +/- 1.4%); type: functional
HT-29 [17] = assay: Cell cycle arrest in human HT-29 cells assessed as accumulation of cells at G2/M phase at 350 nM after 24 hrs by propidium iodide staining-based flow cytometric analysis (reference value: 11.4 +/- 1.4%); type: functional
Chorioallantoic membrane [18] = assay: Antiangiogenic activity in Leghorn chicken embryo chorioallantoic membrane assessed as disruption of smaller blood vessels at 5 nmol after 6 hrs by light microscopic analysis; type: functional, tissue-based; settings: Gallus gallus
Summary of the method: (§3)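 Fertilized chicken eggs, CAM assay. Compound was applied topically into a small silicon foil ring placed on the CAM. The membrane and its extraembryonal blood vessels were monitored over 24 h, with observations at 6 h and 24 h post application.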

Chorioallantoic membrane [19] = assay: Antiangiogenic activity in Leghorn chicken embryo chorioallantoic membrane assessed as induction of hemorrhages at 5 nmol after 6 hrs by light microscopic analysis; type: functional, tissue-based; settings: Gallus gallus; summary of the method: as §3
Chorioallantoic membrane [20] = assay: Antiangiogenic activity in Leghorn chicken embryo chorioallantoic membrane assessed as induction of hemorrhages at 5 nmol after 24 hrs by light microscopic analysis; type: functional, tissue-based; settings: Gallus gallus; summary of the method: as §3
Chorioallantoic membrane [21] = assay: Antiangiogenic activity in Leghorn chicken embryo chorioallantoic membrane assessed as reduction in diameter of main blood vessel at 5 nmol after 24 hrs by light microscopic analysis; type: functional, tissue-based; settings: Gallus gallus; summary of the method: as §3
Chorioallantoic membrane [22] = assay: Antiangiogenic activity in Leghorn chicken embryo chorioallantoic membrane assessed as reduction in blood vessel area at 5 nmol after 6 hrs by light microscopic analysis relative to control; type: functional, tissue-based; set-up: scale not given: the % may be the effect or the level left; settings: Gallus gallus
Summary of the method: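 The CAM assay was run with topical application into a silicon foil ring atop the CAM of fertilized chicken eggs. Area covered by blood vessels was quantified by fractal analysis relative to control.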

Chorioallantoic membrane [23] = assay: Antiangiogenic activity in Leghorn chicken embryo chorioallantoic membrane assessed as effect on blood vessel length at 5 nmol after 6 hrs by light microscopic analysis; type: functional, tissue-based; settings: Gallus gallus; summary of the method: as §3
518A2 [24] = assay: Induction of apoptosis in human 518A2 cells assessed as accumulation at subG1 phase; type: functional, cell-based
518A2 [25] = assay: Induction of cell cycle arrest in human 518A2 cells; type: functional, cell-based
HT-29 [26] = assay: Cell cycle arrest in human HT-29 cells assessed as accumulation of cells at G2/M phase after 24 hrs by propidium iodide staining-based flow cytometric analysis; type: functional
Chorioallantoic membrane [27] = assay: Antiangiogenic activity in Leghorn chicken embryo chorioallantoic membrane assessed as disruption of smaller blood vessels at 5 nmol after 24 hrs by light microscopic analysis; type: functional, tissue-based; settings: Gallus gallus; summary of the method: as §3
[28] = Solubility in tween80/ethanol (1:1) solution; type: physicochemical

IC50 (HT-29 [2]): 209 nM
IC50 (A2780): 61.1 nM
IC50 (DLD-1): 22.3 nM
IC50 (PANC-1): 65.9 nM
IC50 (HCT-116): 112 nM
Structure (SMILES): N#CC1=C(N)Oc2c(cc(Cl)c3ccccc23)C1c1cccc([N+](=O)[O-])c1 (configuration not stated)
Activity (518A2 [1]): Dose-dependent effect
IC50 (518A2 [1]): 225 nM
IC50 [3]: 46 nM
IC50 (EA.hy 926): 90.8 nM
IC50 [4]: 73.3 nM
IC50 [5]: 88.5 nM
Activity (HT-29 [6]): 2%
Activity (HT-29 [7]): 17.6%
Activity (HT-29 [8]): 6.6%
Activity (HT-29 [9]): 55.8%
Activity (HT-29 [10]): 53.5%
Activity (HT-29 [11]): 14.8%
Activity (HT-29 [12]): 23.6%
Activity (HT-29 [13]): 11.3%
Activity (HT-29 [14]): 5.2%
Activity (HT-29 [15]): 18.6%
Activity (HT-29 [16]): 17.7%
Activity (HT-29 [17]): 73.5%
Activity (Chorioallantoic membrane [18]): Active
Activity (Chorioallantoic membrane [19]): Active
Activity (Chorioallantoic membrane [20]): inactive
Activity (Chorioallantoic membrane [21]): Active
Activity (Chorioallantoic membrane [22]): 74%
Activity (Chorioallantoic membrane [23]): inactive
Activity (518A2 [24]): Active
Activity (518A2 [25]): inactive
Activity (HT-29 [26]): Dose-dependent effect
Activity (Chorioallantoic membrane [27]): inactive

IC50 (HT-29 [2]): 103 nM
IC50 (A2780): 16.7 nM
IC50 (DLD-1): 59 nM
IC50 (PANC-1): 27.9 nM
IC50 (HCT-116): 69.2 nM
solubility [28]: Insoluble
Structure (SMILES): COc1c(Cl)cc(C2C(C#N)=C(N)Oc3c2ccc2ccccc32)cc1Cl (configuration not stated)
Activity (518A2 [1]): Dose-dependent effect
IC50 (518A2 [1]): 44.6 nM
IC50 [3]: 19.2 nM
IC50 (EA.hy 926): 32.6 nM
IC50 [4]: 30.2 nM
IC50 [5]: 29.9 nM

IC50 (HT-29 [2]): 45.2 nM
IC50 (A2780): 16.4 nM
IC50 (DLD-1): 15 nM
IC50 (PANC-1): 13.1 nM
IC50 (HCT-116): 29.5 nM
solubility [28]: Insoluble
Structure (SMILES): COc1c(I)cc(C2C(C#N)=C(N)Oc3c2ccc2ccccc32)cc1I (configuration not stated)
Activity (518A2 [1]): Dose-dependent effect
IC50 (518A2 [1]): 37.1 nM
IC50 [3]: 18.2 nM
IC50 (EA.hy 926): 17.9 nM
IC50 [4]: 16.5 nM
IC50 [5]: 22.8 nM
